Laboratory results taken from ChEMBL document CHEMBL1152508, “Interaction of drug based binuclear mixed-ligand complexes with DNA” (2009).

How the values were obtained:
Assay type in all cases: functional
Escherichia coli = test: Antibacterial activity against Escherichia coli after 24 hrs by twofold serial dilution method
Method in brief: (§1)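 Bacteria activated by inoculation into luria broth for 24 h at 30 °C. Compounds dissolved in DMSO, then diluted in luria broth as twofold serial concentrations. Test cultures incubated 24 h at 37 °C. MIC taken as the lowest concentration giving complete inhibition of growth.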

Staphylococcus aureus = test: Antibacterial activity against Staphylococcus aureus after 24 hrs by twofold serial dilution method; method in brief: as §1
Serratia marcescens = test: Antibacterial activity against Serratia marcescens after 24 hrs by twofold serial dilution method; method in brief: as §1
Bacillus subtilis = test: Antibacterial activity against Bacillus subtilis after 24 hrs by twofold serial dilution method; method in brief: as §1
Pseudomonas aeruginosa = test: Antibacterial activity against Pseudomonas aeruginosa after 24 hrs by twofold serial dilution method; method in brief: as §1

Row | SMILES | Activity (Escherichia coli) | Activity (Staphylococcus aureus) | Activity (Serratia marcescens) | Activity (Bacillus subtilis) | Activity (Pseudomonas aeruginosa)
1 | COc1ccc(/C=N/CC/N=C/c2ccc(OC)cc2)cc1 | 2193 µM | 1687 µM | 1687 µM | 1518 µM | 1855 µM
2 | C/C(=N/c1ccccc1/N=C(\C)c1ccccc1)c1ccccc1 | 2080 µM | 1760 µM | 1760 µM | 1600 µM | 1920 µM
3 | Nc1cccc2cccc(N)c12 | 4108 µM | 3160 µM | 4108 µM | 3476 µM | 3792 µM
4 | COc1ccc(/N=C(C)\C(C)=N\c2ccc(OC)cc2)cc1 | 2361 µM | 1855 µM | 2024 µM | 1518 µM | 2193 µM
5 | Nc1ccccc1N | 6473 µM | 5086 µM | 6010 µM | 5548 µM | 6010 µM
6 | O=C(O)c1cn(C2CC2)c2cc(N3CCNCC3)c(F)cc2c1=O [CIPROFLOXACIN] | 1.36 µM | 1.63 µM | 1.63 µM | 1.09 µM | 1.36 µM
7 | CCN1CCN(c2cc3c(cc2F)c(=O)c(C(=O)O)cn3C2CC2)CC1 [ENROFLOXACIN] | 1.39 µM | 1.95 µM | 1.67 µM | 3.9 µM | 1.39 µM
8 | NCCN [ETHYLENEDIAMINE] | 10815 µM | 8319 µM | 9983 µM | 9151 µM | 10815 µM
9 | COc1c(N2CCNC(C)C2)c(F)cc2c(=O)c(C(=O)O)cn(C3CC3)c12 (stereo not given) [GATIFLOXACIN] | 2.93 µM | 5.06 µM | 2.93 µM | 4 µM | 1.01 µM
10 | C[C@H]1COc2c(N3CCN(C)CC3)c(F)cc3c(=O)c(C(=O)O)cn1c23.C[C@H]1COc2c(N3CCN(C)CC3)c(F)cc3c(=O)c(C(=O)O)cn1c23.O [LEVOFLOXACIN] | 0.97 µM | 1.66 µM | 1.67 µM | 2.21 µM | 1.66 µM
11 | CCn1cc(C(=O)O)c(=O)c2cc(F)c(N3CCNCC3)cc21 [NORFLOXACIN] | 2.82 µM | 2.5 µM | 4.07 µM | 2.51 µM | 3.76 µM
12 | CC1COc2c(N3CCN(C)CC3)c(F)cc3c(=O)c(C(=O)O)cn1c23 (stereo not given) [OFLOXACIN] | 1.38 µM | 1.94 µM | 1.66 µM | 1.38 µM | 2.21 µM
13 | CCn1cc(C(=O)O)c(=O)c2cc(F)c(N3CCN(C)CC3)cc21 [PEFLOXACIN] | 2.7 µM | 2.1 µM | 5.1 µM | 2.4 µM | 5.7 µM
14 | C[C@@H]1CN(c2c(F)c(N)c3c(=O)c(C(=O)O)cn(C4CC4)c3c2F)C[C@H](C)N1 [SPARFLOXACIN] | 1.27 µM | 1.27 µM | 1.53 µM | 2.04 µM | 1.53 µM
